ChEMBL document CHEMBL1275434, “In vitro evaluation of CBR-2092, a novel rifamycin-quinolone hybrid antibiotic: studies of the mode of action in Staphylococcus aureus” (Antimicrob Agents Chemother, 2008)
≈ marks a conversion by molar mass, not a printed value. Calls of active or inactive are those of the source. The rule behind the calls is not given here.

Experiments:
[1] = test system: Staphylococcus aureus; experiment: Antimicrobial activity against Staphylococcus aureus CB1954 harboring rpoB H481Y, gyrA S84L, K809 deficient gyrA, parC S80F, parC A523D mutant genes selected after CBR-2092 exposure for 7 days by agar dilution method; type: functional; settings: CB1954, 168 h
Procedure, shortened: (§1)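 CLSI agar dilution MIC with cation-adjusted Mueller-Hinton (MHII) agar as the base medium.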

[2] = test system: Staphylococcus aureus; experiment: Antimicrobial activity against Staphylococcus aureus CB1883 harboring rpoB R484H mutant gene, L520 deficient gyrA gene, gyrA S84L mutant gene and R236 duplicated par C gene by broth microdilution method; type: functional
Procedure, shortened: (§2)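 CLSI broth microdilution MIC in MHII broth with 0.002% (vol/vol) polysorbate 80. Isolates came from daily stepwise broth passage at sub-MIC drug (MHII without polysorbate 80, 10^6 CFU/ml inoculum, 20–24 h shaking at 37°C), were purified drug-free, and were sequenced at target loci.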

[3] = test system: Staphylococcus aureus; experiment: Inhibition of RNA synthesis in Staphylococcus aureus CB190 assessed as decrease in [5,6-3H]uridine incorporation at 0.5 ug/ml; type: functional, organism-based
[4] = test system: Staphylococcus aureus; experiment: Antimicrobial activity against Staphylococcus aureus CB1880 harboring rpoB R484H mutant gene by agar dilution method; type: functional
Procedure, shortened: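 CLSI agar dilution MIC on MHII base medium against stepwise-passage isolates; passage was in MHII broth without polysorbate 80, daily at 37°C.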

[5] = test system: Staphylococcus aureus; experiment: Antimicrobial activity against rifampin-sensitive Staphylococcus aureus CB190 harboring rpoB H472 mutant gene by broth microdilution method; type: functional
Procedure, shortened: (§3)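 CLSI broth microdilution MIC in cation-adjusted Mueller-Hinton (MHII) broth supplemented with 0.002% (vol/vol) polysorbate 80, included to limit compound loss to plastic surfaces.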

[6] = test system: Staphylococcus aureus; experiment: Antimicrobial activity against Staphylococcus aureus CB1430 harboring rpoB H481Y, parE E474K and gyrA S84L mutant genes selected after 0.18 ug/ml drug exposure by broth microdilution method; type: functional
Procedure, shortened: (§4)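 CLSI broth microdilution MIC in cation-adjusted Mueller-Hinton (MHII) broth with 0.002% (vol/vol) polysorbate 80. Single-step mutants were selected on agar […], purified by drug-free passage, their phenotype re-verified, and resistance loci sequenced.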

[7] = test system: Staphylococcus aureus; experiment: Activity at Staphylococcus aureus DNA topoisomerase 4 subunit ParC S80F mutant
[8] = test system: Staphylococcus aureus; experiment: Inhibition of DNA synthesis in Staphylococcus aureus CB190 assessed as decrease in [methyl-3H]thymidine incorporation at 0.5 ug/ml; type: functional, organism-based
[9] = test system: Staphylococcus aureus; experiment: Antimicrobial activity against Staphylococcus aureus CB1881 harboring rpoB R484H mutant gene and L520 deficient gyrA gene by broth microdilution method; type: functional; procedure, shortened: as §2
[10] = test system: Staphylococcus aureus; experiment: Antimicrobial activity against rifampin-sensitive Staphylococcus aureus CB190 harboring rpoB Q468L mutant gene by broth microdilution method; type: functional; procedure, shortened: as §3
[11] = test system: Staphylococcus aureus; experiment: Antimicrobial activity against Staphylococcus aureus CB1954 harboring rpoB H481Y, gyrA S84L, K809 deficient gyrA, parC S80F, parC A523D mutant genes selected after CBR-2092 exposure for 7 days by broth microdilution method; type: functional; settings: CB1954, 168 h; procedure, shortened: as §3
[12] = test system: Staphylococcus aureus; experiment: Antimicrobial activity against Staphylococcus aureus CB1353 harboring rpoB H481Y, parC S80F, parE V458G and gyrA S84L mutant genes selected after 0.53 ug/ml drug exposure by broth microdilution method; type: functional
[13] = test system: Staphylococcus aureus; experiment: Antimicrobial activity against rifampin-sensitive Staphylococcus aureus CB190 harboring rpoB A477V mutant gene by broth microdilution method; type: functional; procedure, shortened: as §3
[14] = test system: Staphylococcus aureus; experiment: Antimicrobial activity against rifampin-sensitive Staphylococcus aureus CB190 harboring rpoB E473 mutant gene by broth microdilution method; type: functional; procedure, shortened: as §3
[15] = test system: Staphylococcus aureus; experiment: Antimicrobial activity against Staphylococcus aureus CB1326 harboring rpoB H481Y and gyrA S784F mutant genes selected after 0.2 ug/ml drug exposure by broth microdilution method; type: functional; procedure, shortened: as §4
[16] = test system: Staphylococcus aureus; experiment: Antimicrobial activity against rifampin-sensitive Staphylococcus aureus CB190 harboring rpoB Q468K mutant gene by broth microdilution method; type: functional; procedure, shortened: as §3
[17] = test system: Staphylococcus aureus; experiment: Antimicrobial activity against Staphylococcus aureus CB1882 harboring rpoB R484H mutant gene, L520 deficient gyrA gene and R236 duplicated parC gene; type: functional
[18] = test system: Staphylococcus aureus; experiment: Antimicrobial activity against Staphylococcus aureus CB1416 harboring rpo BH481Y and gyrA L795S mutant genes selected after 0.1 ug/ml drug exposure by broth microdilution method
[19] = test system: Staphylococcus aureus; experiment: Antimicrobial activity against Staphylococcus aureus CB190 by broth microdilution method; type: functional
[20] = test system: Staphylococcus aureus; experiment: Antimicrobial activity against Staphylococcus aureus CB1880 harboring rpoB R484H mutant gene; type: functional
[21] = Inhibition of Staphylococcus aureus RpoB H481Y mutant
Procedure, shortened: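 Recombinant S. aureus σA RNA polymerase holoenzyme carrying RpoB H481Y. Single-round transcription of the pGL2B-T7A1-G-less template. The 272-nt G-less RNA product is quantified by gel electrophoresis. IC50 is the concentration that inhibits 50% of product formed without inhibitor.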

[22] = test system: Staphylococcus aureus; experiment: Antimicrobial activity against Staphylococcus aureus CB1420 harboring rpoB H481Y and gyrA G584V mutant genes selected after 0.1 ug/ml drug exposure by broth microdilution method
[23] = test system: Staphylococcus aureus; experiment: Antimicrobial activity against Staphylococcus aureus CB370 harboring rpoB H481Y mutant gene by agar dilution method; type: functional; procedure, shortened: as §1
[24] = test system: Staphylococcus aureus; experiment: Antimicrobial activity against Staphylococcus aureus CB811 harboring quinolone-resistant gyrA S84L mutant gene by broth microdilution method; type: functional; procedure, shortened: as §3
[25] = test system: Staphylococcus aureus; experiment: Antimicrobial activity against Staphylococcus aureus CB1335 harboring rpoB H481Y, parC S80F, parE E474Q and gyrA S84L mutant genes selected after 0.8 ug/ml drug exposure by broth microdilution method; type: functional
[26] = test system: Staphylococcus aureus; experiment: Antimicrobial activity against Staphylococcus aureus CB1891 harboring […], parE P587S and parE F638V mutant genes by broth microdilution method
[27] = test system: Staphylococcus aureus; experiment: Antimicrobial activity against Staphylococcus aureus CB1947 harboring rpoB H481Y, gyrA S84L, E697 deficient gyrA, parC G167V mutant genes selected after CBR-2092 exposure for 20 days by agar dilution method; settings: CB1947, 480 h
[28] = test system: DNA gyrase subunit A (Staphylococcus aureus), P20831 [S84L]; experiment: Activity at Staphylococcus aureus wild-type GyrA S84L mutant
[29] = test system: Staphylococcus aureus; experiment: Antimicrobial activity against Staphylococcus aureus CB1887 harboring rpoB R484H, L520 deficient gyrA, […], R236 duplicated parC and parC H103Y mutant genes selected after ABT-719 exposure for 20 days by agar dilution method; type: functional; settings: CB1887, 480 h
[30] = test system: Staphylococcus aureus; experiment: Antimicrobial activity against Staphylococcus aureus CB1881 harboring rpoB R484H mutant gene and L520 deficient gyrA gene; type: functional
[31] = test system: Staphylococcus aureus; experiment: Antimicrobial activity against Staphylococcus aureus CB1884 by broth microdilution method; type: functional; procedure, shortened: as §2
[32] = test system: Staphylococcus aureus; experiment: Antimicrobial activity against Staphylococcus aureus CB809 harboring rpoB H481Y and parC S80F mutant genes by broth microdilution method
[33] = test system: Staphylococcus aureus; experiment: Antimicrobial activity against wild-type Staphylococcus aureus CB190 by broth microdilution method; type: functional; procedure, shortened: as §3

Structure (SMILES): CO[C@H]1/C=C/O[C@@]2(C)Oc3c(C)c(O)c4c(O)c(c(/C=N/N5CCC(N(C)C6([C@@H]7CCN(c8c(F)cn9c(=O)c(C(=O)O)cc(C%10CC%10)c9c8C)C7)CC6)CC5)c(O)c4c3C2=O)NC(=O)/C(C)=C\C=C\[C@H](C)[C@H](O)[C@@H](C)[C@@H](O)[C@@H](C)[C@H](OC(C)=O)[C@@H]1C
- MIC [1]: 2 µg/mL (≈ 1.66 µM)
- MIC [2]: 8 µg/mL (≈ 6.64 µM)
- Activity [3]: Active
- MIC [4]: 0.032 µg/mL (≈ 0.0265 µM)
- MIC [5]: 0.12 µg/mL (≈ 0.0996 µM)
- MIC [6]: 16 µg/mL (≈ 13.3 µM)
- CC50 [7]: 2.7 µM
- Activity [8]: Active
- MIC [9]: 0.5 µg/mL (≈ 0.415 µM)
- MIC [10]: 0.25 µg/mL (≈ 0.207 µM)
- MIC [11]: 16 µg/mL (≈ 13.3 µM)
- MIC [12]: 16 µg/mL (≈ 13.3 µM)
- MIC [13]: 0.12 µg/mL (≈ 0.0996 µM)
- MIC [14]: 0.25 µg/mL (≈ 0.207 µM)
- MIC [15]: 0.5 µg/mL (≈ 0.415 µM)
- MIC [16]: 0.5 µg/mL (≈ 0.415 µM)
- Time [17]: 45 min
- MIC [18]: 0.5 µg/mL (≈ 0.415 µM)
- MIC [19]: 0.015 µg/mL (≈ 0.0124 µM)
- Time [20]: 43 min
- IC50 [21]: > 25 µM
- MIC [22]: 0.5 µg/mL (≈ 0.415 µM)
- MIC [23]: 0.03 µg/mL (≈ 0.0249 µM)
- MIC [24]: 0.015 µg/mL (≈ 0.0124 µM)
- MIC [25]: > 16 µg/mL
- MIC [26]: 0.03 µg/mL (≈ 0.0249 µM)
- MIC [27]: 1 µg/mL (≈ 0.83 µM)
- CC50 [28]: > 150 µM
- MIC [29]: > 8 µg/mL
- Time [30]: 41 min
- MIC [31]: 64 µg/mL (≈ 53.1 µM)
- MIC [32]: 0.25 µg/mL (≈ 0.207 µM)
- MIC [33]: 0.015 µg/mL (≈ 0.0124 µM)
